# What was measured:
# [1] = test system: Human immunodeficiency virus 2; experiment: Antiviral activity against HIV2 ROD infected in human MT4 cells assessed as inhibition of viral cytopathicity after 5 days by MTT assay; type: functional, organism-based; details: Human immunodeficiency virus 2, ISOLATE ROD, MT4, 120 h
# In short: (§1)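 HIV-infected MT-4 cells were compared with mock-infected wells in triplicate. Exponentially growing cells were pelleted for 5 min at 1000 rpm and resuspended at 6 × 10^5 cells/ml. Compound was added at the start of infection from stocks at 10× final concentration. Viability was read by MTT five days post-infection. EC50 is the concentration giving 50% protection against virus-induced cytotoxicity, taken as the median of two or three parallel assays.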
# [2] = Selectivity index, ratio of CC50 for human MT4 cells to EC50 for HIV1 3B infected in human MT4 cells; type: toxicity, cell-based; details: read-out: Ratio CC50/EC50
# In short: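 MT-4 cells at 6 × 10^5 cells/ml, in triplicate wells, infected with HIV-1 IIIB or mock-infected. Compounds added from 10× stocks at the start of infection. MTT viability read on day 5. SI = CC50 (mock-infected cells) / EC50 (IIIB). Median of two or three parallel assays.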
# [3] = Cytotoxicity against human MT4 cells assessed as cell viability after 5 days by MTT assay; type: cell-based
# In short: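 Mock-infected MT-4 cells, from exponentially growing cultures pelleted and resuspended at 6 × 10^5 cells/ml, were run in triplicate wells alongside the infected series. Compound was added from 10× stocks at the start of the experiment. Viability was read by MTT after five days. CC50 is the concentration that lowers viability by 50%, taken as the median of two or three parallel assays.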
# [4] = test system: Human immunodeficiency virus 1; experiment: Antiviral activity against wild-type HIV1 3B infected in human MT4 cells assessed as inhibition of viral cytopathicity after 5 days by MTT assay; type: functional, organism-based; details: Human immunodeficiency virus 1, 3B, MT4, 120 h; in short: as §1
# [5] = target: Human immunodeficiency virus type 1 reverse transcriptase (Human immunodeficiency virus 1, UniProt Q72547); experiment: Inhibition of wild-type HIV1 reverse transcriptase assessed as incorporation of biotin-labeled dUTP
# In short: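 HIV-1 RT enzyme assay with poly(A)·oligo(dT)15 as template-primer. Incorporation of digoxigenin- and biotin-labeled dUTP into DNA was read colorimetrically with the peroxidase substrate ABTS.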
# [6] = test system: Human immunodeficiency virus 1; experiment: Antiviral activity against HIV1 RES056 harboring reverse transcriptase K103N/Y181C mutant infected in human MT4 cells assessed as inhibition of viral cytopathicity after 5 days by MTT assay; type: functional, organism-based; details: Human immunodeficiency virus 1, RES056, MT4, 120 h
# In short: (§2)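 MT-4 cells pelleted 5 min at 1000 rpm, resuspended at 6 × 10^5 cells/ml and plated. Compounds added from 10× stocks at the start, in triplicate wells, to HIV-infected and mock-infected cells in parallel. Viability read by MTT 5 days after infection. EC50 is 50% protection from virus-induced cytotoxicity. CC50 is 50% loss of viability in mock-infected cells. SI = CC50/EC50. Median of two or three parallel assays.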
# [7] = test system: Human immunodeficiency virus 1; experiment: Fold resistance, ratio of EC50 for HIV1 RES056 expressing K103N/Y181C mutant infected in human MT4 cells to EC50 for wild-type HIV1 3B infected in human MT4 cells; type: functional
# In short: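 MTT protection assay in MT-4 cells run in parallel against the K103N/Y181C double mutant (RES056) and wild-type IIIB. Viability read 5 days after infection. Fold resistance = EC50 against the mutant divided by EC50 against IIIB. Median of two or three parallel assays.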
# [8] = Selectivity index, ratio of CC50 for human MT4 cells to EC50 for HIV1 RES056 harboring reverse transcriptase K103N/Y181C mutant infected in human MT4 cells; type: toxicity, cell-based; details: read-out: Ratio CC50/EC50; in short: as §2
structure (smiles),measurement,setting,value
Cc1cc(C#N)cc(C)c1Oc1ccc([N+](=O)[O-])c(NC2CCN(Cc3ccc(S(C)(=O)=O)cc3)CC2)c1,EC50,[1],> 234 µM
same,selectivity ratio,[2],> 10800
same,CC50 at 120 h,[3],> 234 µM
same,EC50,[4],0.022 µM
same,IC50,[5],0.36 µM
same,EC50,[6],> 234 µM
same,Ratio EC50,[7],>10770
Cc1cc(C)c(Oc2ccc([N+](=O)[O-])c(NC3CCN(Cc4ccc(S(C)(=O)=O)cc4)CC3)c2)c(C)c1,EC50,[1],> 158 µM
same,selectivity ratio,[2],5900
same,CC50 at 120 h,[3],158 µM
same,EC50,[4],0.027 µM
same,EC50,[6],> 158 µM
same,Ratio EC50,[7],>5895
same,selectivity ratio,[8],< 1
O=c1[nH]cnc2c1ncn2[C@H]1CC[C@@H](CO)O1 [DIDANOSINE],EC50,[1],18 µM
same,selectivity ratio,[2],> 11
same,CC50 at 120 h,[3],> 212 µM
same,EC50,[4],19 µM
same,selectivity ratio,[8],> 12
COC(=O)c1ccc(CN2CCC(Nc3cc(Oc4c(C)cc(C)cc4C)ccc3[N+](=O)[O-])CC2)cc1,EC50,[1],> 248 µM
same,selectivity ratio,[2],> 246
same,CC50 at 120 h,[3],> 248 µM
same,EC50,[4],1 µM
same,EC50,[6],> 248 µM
same,Ratio EC50,[7],>246
Cc1cc(C#N)cc(C)c1Oc1ccc([N+](=O)[O-])c(NC2CCN(Cc3ccc(C(=O)O)cc3)CC2)c1,EC50,[1],> 30 µM
same,selectivity ratio,[2],159
same,CC50 at 120 h,[3],30 µM
same,EC50,[4],0.19 µM
same,EC50,[6],> 30 µM
same,Ratio EC50,[7],>159
same,selectivity ratio,[8],< 1
Cc1cc(C#N)cc(C)c1Oc1ccc([N+](=O)[O-])c(NC2CCN(Cc3ccc([N+](=O)[O-])cc3)CC2)c1,EC50,[1],> 182 µM
same,selectivity ratio,[2],269
same,CC50 at 120 h,[3],182 µM
same,EC50,[4],0.67 µM
same,EC50,[6],> 182 µM
same,Ratio EC50,[7],>269
same,selectivity ratio,[8],< 1
Cc1cc(C#N)cc(C)c1Oc1ccc([N+](=O)[O-])c(NC2CCN(Cc3ccc(S(N)(=O)=O)cc3)CC2)c1,EC50,[1],> 23 µM
same,selectivity ratio,[2],782
same,CC50 at 120 h,[3],23 µM
same,EC50,[4],0.029 µM
same,EC50,[6],> 23 µM
same,Ratio EC50,[7],>782
same,selectivity ratio,[8],< 1
Cc1cc(C)c(Oc2ccc([N+](=O)[O-])c(NC3CCN(Cc4ccc(CO)cc4)CC3)c2)c(C)c1,EC50,[1],> 25 µM
same,selectivity ratio,[2],255
same,CC50 at 120 h,[3],25 µM
same,EC50,[4],0.096 µM
same,EC50,[6],> 25 µM
same,Ratio EC50,[7],>255
same,selectivity ratio,[8],< 1
Cc1cc(C)c(Oc2ccc([N+](=O)[O-])c(NC3CCN(Cc4ccc(C(N)=O)cc4)CC3)c2)c(C)c1,EC50,[1],> 27 µM
same,selectivity ratio,[2],457
same,CC50 at 120 h,[3],27 µM
same,EC50,[4],0.059 µM
same,EC50,[6],> 27 µM
same,Ratio EC50,[7],>457
same,selectivity ratio,[8],< 1
CC(=O)c1ccc(CN2CCC(Nc3cc(Oc4c(C)cc(C#N)cc4C)ccc3[N+](=O)[O-])CC2)cc1,EC50,[1],> 251 µM
same,selectivity ratio,[2],> 1630
same,CC50 at 120 h,[3],> 251 µM
same,EC50,[4],0.15 µM
same,EC50,[6],> 251 µM
same,Ratio EC50,[7],>1630
Cc1cn([C@H]2C[C@H](N=[N+]=[N-])[C@@H](CO)O2)c(=O)[nH]c1=O [ZIDOVUDINE],EC50,[1],0.0057 µM
same,selectivity ratio,[2],> 13100
same,CC50 at 120 h,[3],> 94 µM
same,EC50,[4],0.0072 µM
same,EC50,[6],0.0074 µM
same,selectivity ratio,[8],> 12600
Cc1cc(C#N)cc(C)c1Oc1ccc([N+](=O)[O-])c(NC2CCN(Cc3ccc(CO)cc3)CC2)c1,EC50,[1],> 11 µM
same,selectivity ratio,[2],80
same,CC50 at 120 h,[3],11 µM
same,EC50,[4],0.14 µM
same,EC50,[6],> 11 µM
same,Ratio EC50,[7],>80
same,selectivity ratio,[8],< 1
Cc1cc(C)c(Oc2ccc([N+](=O)[O-])c(NC3CCN(Cc4ccc(C(=O)O)cc4)CC3)c2)c(C)c1,EC50,[1],> 35 µM
same,selectivity ratio,[2],161
same,CC50 at 120 h,[3],35 µM
same,EC50,[4],0.22 µM
same,EC50,[6],> 35 µM
same,Ratio EC50,[7],>161
same,selectivity ratio,[8],< 1
CC(C)Nc1cccnc1N1CCN(C(=O)c2cc3cc(NS(C)(=O)=O)ccc3[nH]2)CC1 [DELAVIRDINE],selectivity ratio,[2],> 277
same,CC50 at 120 h,[3],> 36 µM
same,EC50,[6],> 36 µM
same,Ratio EC50,[7],>277
Cc1cc(C)c(Oc2ccc([N+](=O)[O-])c(NC3CCN(Cc4ccc([N+](=O)[O-])cc4)CC3)c2)c(C)c1,EC50,[1],> 147 µM
same,selectivity ratio,[2],70
same,CC50 at 120 h,[3],147 µM
same,EC50,[4],2.1 µM
same,EC50,[6],> 147 µM
same,Ratio EC50,[7],>70
same,selectivity ratio,[8],< 1
COC(=O)c1ccc(CN2CCC(Nc3cc(Oc4c(C)cc(C#N)cc4C)ccc3[N+](=O)[O-])CC2)cc1,EC50,[1],> 160 µM
same,selectivity ratio,[2],≥ 1210
same,CC50 at 120 h,[3],≥ 160 µM
same,EC50,[4],0.13 µM
same,EC50,[6],> 160 µM
same,Ratio EC50,[7],>1208
O=C1Nc2ccc(Cl)cc2[C@@](C#CC2CC2)(C(F)(F)F)O1 [EFAVIRENZ],selectivity ratio,[2],> 855
same,CC50 at 120 h,[3],> 6.3 µM
same,EC50,[4],0.0074 µM
same,Ratio EC50,[7],70
same,selectivity ratio,[8],> 12
Cc1cc(C)c(Oc2ccc([N+](=O)[O-])c(NC3CCN(Cc4ccncc4)CC3)c2)c(C)c1,EC50,[1],> 21 µM
same,selectivity ratio,[2],258
same,CC50 at 120 h,[3],21 µM
same,EC50,[4],0.082 µM
same,EC50,[6],> 21 µM
same,Ratio EC50,[7],>258
same,selectivity ratio,[8],< 1
Cc1cc(C)c(Oc2ccc([N+](=O)[O-])c(NC3CCN(Cc4ccccc4)CC3)c2)c(C)c1,EC50,[1],> 25 µM
same,selectivity ratio,[2],37
same,CC50 at 120 h,[3],25 µM
same,EC50,[4],0.66 µM
same,EC50,[6],> 25 µM
same,Ratio EC50,[7],>37
same,selectivity ratio,[8],< 1
CC(=O)Nc1ccc(Oc2c(C)cc(C#N)cc2C)cc1NC1CCN(Cc2ccc(S(N)(=O)=O)cc2)CC1,EC50,[1],> 228 µM
same,CC50 at 120 h,[3],> 228 µM
same,EC50,[4],> 228 µM
Cc1cc(C#N)cc(C)c1Oc1ccc(N)c(NC2CCN(Cc3ccc(S(N)(=O)=O)cc3)CC2)c1.Cl,EC50,[1],> 22 µM
same,selectivity ratio,[2],505
same,CC50 at 120 h,[3],22 µM
same,EC50,[4],0.043 µM
same,EC50,[6],4.8 µM
same,Ratio EC50,[7],114
same,selectivity ratio,[8],4.4
Cc1cc(C#N)cc(C)c1Oc1ccc([N+](=O)[O-])c(NC2CCN(Cc3ccccc3)CC2)c1,EC50,[1],> 2.8 µM
same,selectivity ratio,[2],4.4
same,CC50 at 120 h,[3],2.8 µM
same,EC50,[4],0.63 µM
same,EC50,[6],> 2.8 µM
same,Ratio EC50,[7],>4.4
same,selectivity ratio,[8],< 1
CC(=O)c1ccc(CN2CCC(Nc3cc(Oc4c(C)cc(C)cc4C)ccc3[N+](=O)[O-])CC2)cc1,EC50,[1],> 138 µM
same,selectivity ratio,[2],1310
same,CC50 at 120 h,[3],138 µM
same,EC50,[4],0.11 µM
same,EC50,[6],> 138 µM
same,Ratio EC50,[7],>1312
same,selectivity ratio,[8],< 1
Cc1cc(C#N)cc(C)c1Oc1ccc([N+](=O)[O-])c(NC2CCN(Cc3ccc(C(N)=O)cc3)CC2)c1,EC50,[1],> 27 µM
same,selectivity ratio,[2],430
same,CC50 at 120 h,[3],27 µM
same,EC50,[4],0.062 µM
same,EC50,[6],> 27 µM
same,Ratio EC50,[7],>430
same,selectivity ratio,[8],< 1
Cc1cc(C)c(Oc2ccc([N+](=O)[O-])c(NC3CCN(Cc4ccc(S(N)(=O)=O)cc4)CC3)c2)c(C)c1,EC50,[1],> 22 µM
same,selectivity ratio,[2],615
same,CC50 at 120 h,[3],22 µM
same,EC50,[4],0.036 µM
same,EC50,[6],> 22 µM
same,Ratio EC50,[7],>615
same,selectivity ratio,[8],< 1
Cc1cc(C#N)cc(C)c1Oc1ccc([N+](=O)[O-])c(NC2CCN(Cc3ccncc3)CC2)c1,EC50,[1],> 19 µM
same,selectivity ratio,[2],336
same,CC50 at 120 h,[3],19 µM
same,EC50,[4],0.056 µM
same,EC50,[6],> 19 µM
same,Ratio EC50,[7],>336
same,selectivity ratio,[8],< 1

# From ChEMBL document CHEMBL3098104, “Design, synthesis and preliminary SAR studies of novel N-arylmethyl substituted piperidine-linked aniline derivatives as potent HIV-1 NNRTIs” (Bioorg Med Chem, 2014)
